Data set [1] deals with Colon 26. Kind of data set: (§1) Photodynamic therapy against […] cells xenografted in BALB/c mouse assessed as reduction tumor volumes by measuring tumor cure response at 0.25 umol/kg, iv exposed to laser light at 787 nm at a dose of 135 J/cm2 and 35 mW/cm2 after 24 hrs post dose measured at day 60 post dose. The format is functional. As to conditions: dose 0.25 µmol/kg, time 60.0 day.

Data set [2] can be described thus: Drug uptake in tumor of BALB/c mouse xenografted with […] cells at 0.25 umol/kg, iv measured at 24 hrs by fluorescence imaging. The data set is classed as ADME, organism-based, Neoplasm. The conditions noted are these: in vivo, dose 0.25 µmol/kg. In outline:
(§2)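 Subcutaneous Colon 26 tumors (~50 mm3) on the shoulder of BALB/c mice, 3 mice/group. Photosensitizer 0.25 μmol/kg iv in 1% Tween 80/D5W. Under isoflurane, Maestro spectral imaging used the Deep Red filter set (Ex 671–705 nm, Em 750 nm long-pass, 2 s exposure). Images taken at 4, 8, 12, 24 and 48 h; unmixed tumor signal quantified.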

Data set [3] deals with Colon 26. Kind of data set: Photodynamic therapy against […] cells assessed as reduction in cell viability at 0.025 uM incubated for 24 hrs followed by exposure to light at 787 nm in the range of 0-1.0 J/cm2 irradiation by MTT assay. The data set is classed as functional, cell-based. The method in brief:
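Murine Colon 26 cells (3600/well) exposed to 0.025 μM photosensitizer for 24 h. Irradiated at 787 nm from a tunable dye laser, 0–1.0 J/cm2 at 3.2 mW/cm2. MTT added 48 h after light. Blank-subtracted OD divided by untreated OD for each light dose gave percent survival. Single experiment in triplicate.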

The nature of data set [4]: Photosensitizing activity in mouse Colon 26 cells assessed as induction of STAT3 cross-linking at 250 nM incubated for 24 hrs followed exposure to irradiation at 797 nm light (3 J/cm2) by Western blotting analysis.
Data set [5] has as its system Colon 26. Kind of data set: Photodynamic therapy against […] cells xenografted in BALB/c mouse assessed as reduction tumor volumes by measuring tumor response at 0.25 umol/kg, iv exposed to laser light at 787 nm at a dose of 135 J/cm2 and 35 mW/cm2 after 48 hrs post dose measured at day 60 post dose. The data set is classed as functional, organism-based. As to conditions: dose 0.25 µmol/kg, time 60.0 day.

Data set [6] in a line: Photosensitizing activity in mouse Colon 26 cells assessed as induction of STAT3 cross-linking at 125 nM incubated for 24 hrs followed exposure to irradiation at 797 nm light (3 J/cm2) by Western blotting analysis.
A short description of data set [7]: Drug uptake in tumor of BALB/c mouse xenografted with […] cells at 0.25 umol/kg, iv measured after 4 hrs by fluorescence imaging. The format is ADME, organism-based, Neoplasm. The conditions noted are these: in vivo, dose 0.25 µmol/kg. In outline:
as §2

Data set [8] relates to Colon 26. Kind of data set: Photodynamic therapy against […] cells assessed as reduction in cell viability at 0.1 to 0.4 uM incubated for 24 hrs followed by exposure to 0.25J/cm2 irradiation by MTT assay. As to conditions: dose 0.1-0.4 µM. The format is functional, cell-based. In outline: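 Murine Colon 26 cells (3600/well) exposed to a range of photosensitizer concentrations for 24 h, then irradiated at 787 nm, 0.25 J/cm2 (3.2 mW/cm2). MTT readout 48 h after light. Percent survival taken relative to untreated cells after blank subtraction. Experiments done in triplicate.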

Data set [9] has as its system Mus musculus. Kind of data set: Photosensitizing activity in BALB/c mouse implanted with mouse Colon 26 cells assessed as induction of STAT3 cross-linking at 0.47 umol/kg, iv for 24 hrs followed by exposure to laser light at 787 nm by Western blotting analysis. The conditions noted are these: BALB/c m, dose 0.47 µmol/kg.
A short description of data set [10]: Photosensitizing activity in mouse Colon 26 cells assessed as induction of STAT3 cross-linking at 60 nM incubated for 24 hrs followed exposure to irradiation at 797 nm light (3 J/cm2) by Western blotting analysis.
Data set [11] in a line: Photosensitizing activity in mouse Colon 26 cells assessed as induction of STAT3 cross-linking at 30 nM incubated for 24 hrs followed exposure to irradiation at 797 nm light (3 J/cm2) by Western blotting analysis.
The nature of data set [12]: Photosensitizing activity in mouse Colon 26 cells assessed as induction of STAT3 cross-linking at 15 nM incubated for 24 hrs followed exposure to irradiation at 797 nm light (3 J/cm2) by Western blotting analysis.
The test system of data set [13] is Colon 26. As to the kind of experiment: Photodynamic therapy against […] cells xenografted in BALB/c mouse assessed as reduction tumor volumes by measuring tumor response at 0.25 umol/kg, iv exposed to laser light at 787 nm at a dose of 135 J/cm2 and 35 mW/cm2 after 12 hrs post dose measured at day 60 post dose. As to conditions: dose 0.25 µmol/kg, time 60.0 day. The data set is classed as functional, organism-based.

Data set [14] can be described thus: Drug uptake in tumor of BALB/c mouse xenografted with […] cells at 1 umol/kg, iv measured after 24 to 48 hrs using 14C-labeled cpd by scintillation counting method. The format is ADME, organism-based, Neoplasm. The conditions noted are these: in vivo, time 24-48 hrs, dose 1 µmol/kg. The method in brief: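 Colon 26 tumor-bearing BALB/c mice (~50 mm3) received 14C-labeled compound 1.0 μmol/kg iv (0.1 μCi/mouse), 3 mice/time point. Mice euthanized at 24, 48 and 72 h; tumor and muscle removed, weighed and solubilized overnight at 50 °C. Radioactivity counted; results given as mean cpm/g tissue ± SD.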

Data set [15] can be described thus: Drug uptake in tumor of BALB/c mouse xenografted with […] cells at 0.25 umol/kg, iv measured after 24 by fluorescence imaging. The format is ADME, organism-based, Neoplasm. As to conditions: in vivo, 24 h, dose 0.25 µmol/kg. In outline:
as §2

For data set [16], the system named is Colon 26 (mouse). Kind of data set: Drug uptake in tumor of BALB/c mouse xenografted with mouse Colon 26 cells at 0.25 umol/kg, iv measured after 24 hrs followed by exposure to 787 nm light and stoppage of irradiation at regular intervals up to 30 mins by fluorescence imaging based IVIS spectrum-CT method. As to conditions: in vivo, at 0.25 µmol/kg.
Data set [17] in a line: as §1. The data set is classed as functional. Set-up: scale not given: the % may be the effect or the level left. As to conditions: dose 0.25 µmol/kg; time 60 day.
Data set [18] is described as follows: Skin phototoxicity in BALB/c mouse assessed as foot response at 0.25 umol/kg, iv after 24 to 96 hrs post dose followed by mouse restrainment and one hind foot illumination with solar light for 30 mins. The data set is classed as organism-based, BALB/c m. The conditions noted are these: in vivo, 0.5 h, time 24-96 hrs, dose 0.25 µmol/kg. In outline: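 Non-tumor BALB/c mice given photosensitizer 0.25 μmol/kg iv. At 24, 48, 72 or 96 h (3 mice/group), one hind foot was illuminated for 30 min; the other foot served as control. Edema, erythema, epilation and desquamation scored 0 (normal) to 3 (loss of foot), followed for 4 more days.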

Data set [19] is described as follows: Stability in mouse Colon 26 cells culture media assessed as hydrolysis of methyl ester to carboxylic acid incubated for 24 hrs by TLC analysis. As to conditions: colon 26, 24 h.
Data set [20] is described as follows: Drug uptake in tumor of BALB/c mouse xenografted with mouse 4T1 cells at 0.25 umol/kg, iv measured after 24 hrs by fluorescence imaging based IVIS spectrum-CT method. The conditions noted are these: in vivo, dose 0.25 µmol/kg. The data set is classed as ADME, organism-based, BALB/c m, Neoplasm. In outline:
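BALB/c mice (3/group) were given 4T1-luc cells iv to seed lung tumors, and bioluminescence was imaged at day 9. Photosensitizer 0.25 μmol/kg iv, then fluorescence imaging at 24 h on IVIS Spectrum-CT (Ex 785 nm, Em >830 nm). The fluorescence image was merged with bioluminescence.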

Calls of active or inactive are those of the source. The calls are words filed in the database; no cut-off is given here.

Consider 5 compounds from ChEMBL document CHEMBL4680088, “Highly Effective Dual-Function Near-Infrared (NIR) Photosensitizer for Fluorescence Imaging and Photodynamic Therapy (PDT) of Cancer” (J Med Chem, 2016).

For the compound `CCCCO[C@@H](C)c1c(C)c2cc3nc(c4c5[nH]c(cc6nc(cc1[nH]2)[C@H](C)[C@H]6CC)c(C)c5C(=O)N(CCCC)C4=O)[C@@H](CCC(=O)OC)[C@@H]3C`, the outcome in data set [1] and in data set [3] was Active. The Drug uptake result in data set [2] is “Active”.

In the case of `CCCCOC(C)c1c(C)c2cc3nc(c4c5[nH]c(cc6nc(cc1[nH]2)[C@H](C)[C@H]6CC)c(C)c5C(=O)N(CCCC)C4=O)[C@@H](CCC(=O)O)[C@@H]3C` (some centres not stated), the Activity in data set [4] worked out at 15%; in data set [6] it was 9%; in data set [10], 5.8%; in [11] it was 1.2%; in data set [12], 0.3%. Moreover, the result in data set [5] and in [13] was inactive. Besides, the Drug uptake entry in data set [7] is “Active”. Moreover, the outcome in data set [8] and in data set [9] was Active.

Take `CCCCN1C(=O)c2c3nc(cc4[nH]c(cc5nc(cc6[nH]c2c(c6C)C1=O)[C@H](CC)[C@H]5C)c(C(C)O[14CH2]CCC)c4C)[C@@H](C)[C@@H]3CCC(=O)OC` (some centres not stated): in data set [14], the Drug uptake entry is “Active”.

Turning to `CCCCOC(C)c1c(C)c2cc3nc(c4c5[nH]c(cc6nc(cc1[nH]2)[C@H](C)[C@H]6CC)c(C)c5C(=O)N(CCCC)C4=O)[C@@H](CCC(=O)OC)[C@@H]3C` (some centres not stated), the Drug uptake result in data set [15] is recorded as “Not Active”; in data set [16], 40%; in data set [2], “Active”; in [20], “Active”. In addition, the Activity in [4] is given as 2.4%; in [6], 1.5%; in [17] it was 80%; in data set [18], “Non-Toxic”; in data set [10], 0.5%; in data set [11] it was 0.2%. Further, the Activity in data set [12] was 0.1%. Moreover, the result in [5] was inactive. Further, the outcome in data set [8] and in data set [9] was Active. For the same compound, in [19], the Stabilty result is “Stable”.

As to `CCCCO[C@H](C)c1c(C)c2cc3nc(c4c5[nH]c(cc6nc(cc1[nH]2)[C@H](C)[C@H]6CC)c(C)c5C(=O)N(CCCC)C4=O)[C@@H](CCC(=O)OC)[C@@H]3C`, the outcome in data set [1] and in data set [3] was Active. In data set [2], the Drug uptake entry is on record as “Active”.
